{"source": "ChEMBL document CHEMBL1155590", "about": "“Two novel cytotoxic benzofuran derivatives from Brazilian propolis” (2000)", "format_in_all_cases": "functional", "key": {"Mus musculus": {"organism": "Mus musculus", "assay": "(§1) Cytotoxicity against mouse 26-L5 cells by MTT assay", "method_in_brief": "(§2)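 MTT viability read-out, run by a previously described method. Cells were highly liver-metastatic murine colon 26-L5 carcinoma and human HT-1080 fibrosarcoma.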"}, "HT-1080": {"tested_on": "HT-1080", "assay": "Cytotoxicity against human HT1080 cells by MTT assay", "conditions": "for EC50: read-out: ED50 (the source's name)", "method_in_brief": "as §2"}, "[1]": {"assay": "as §1", "conditions": "read-out: ED50 (the source's name)", "method_in_brief": "as §2"}}, "data": [{"compound": "C=C(C)C1Cc2cc(/C=C/C(=O)O)cc(CC=C(C)C)c2O1", "note": "(configuration not stated)", "values": [{"measurement": "Activity", "setting": "Mus musculus", "value": "Not toxic"}, {"measurement": "Activity", "setting": "HT-1080", "value": "Not toxic"}]}, {"compound": "COc1cc([C@@H]2c3c(oc4cc(C(C)=O)c(O)cc34)C(=O)C[C@H]2COC(C)=O)ccc1O", "note": "[PROPOLIS-BENZOFURAN B]", "values": [{"measurement": "EC50", "setting": "[1]", "value": 13.7, "unit": "µg/mL"}, {"measurement": "EC50", "setting": "HT-1080", "value": 43.2, "unit": "µg/mL"}]}, {"compound": "COc1cc([C@@H]2OC=C(c3cc4cc(O)c(C(C)=O)cc4o3)C[C@H]2COC(C)=O)ccc1O", "note": "[PROPOLIS-BENZOFURAN A]", "values": [{"measurement": "EC50", "setting": "[1]", "value": 12.4, "unit": "µg/mL"}, {"measurement": "EC50", "setting": "HT-1080", "value": 13.9, "unit": "µg/mL"}]}, {"compound": "COc1ccc(-c2oc3cc(O)cc(O)c3c(=O)c2O)cc1", "note": "[KAEMPFERIDE]", "values": [{"measurement": "EC50", "setting": "[1]", "value": "< 8", "unit": "µg/mL"}, {"measurement": "EC50", "setting": "HT-1080", "value": "< 8", "unit": "µg/mL"}]}, {"compound": "COc1ccc(-c2oc3cc(O)c(OC)c(O)c3c(=O)c2O)cc1", "note": "[BETULETOL]", "values": [{"measurement": "EC50", "setting": "[1]", "value": "< 8", "unit": "µg/mL"}, {"measurement": "EC50", "setting": "HT-1080", "value": "< 8", "unit": "µg/mL"}]}, {"compound": "COc1ccc(-c2oc3cc(O)cc(O)c3c(=O)c2OC)cc1", "note": "[ERMANIN]", "values": [{"measurement": "EC50", "setting": "[1]", "value": "< 8", "unit": "µg/mL"}, {"measurement": "EC50", "setting": "HT-1080", "value": "< 8", "unit": "µg/mL"}]}]}
